# Laboratory results taken from ChEMBL document CHEMBL2029303, “Syntheses and biological studies of novel spiropiperazinyl oxazolidinone antibacterial agents using a spirocyclic diene derived acylnitroso Diels-Alder reaction” (Bioorg Med Chem, 2012).
# Activity calls are given as the source filed them. The calls are words filed in the database; no cut-off is given here.
# What was measured:
# [1] = system: Bacillus subtilis; assay: Antibacterial activity against Bacillus subtilis ATCC 6633 at 50 uL of 2 mM solution of compound in 1:9 DMSO/MeOH after 24 hrs by agar diffusion method; assay type: functional
# Summary of the method: (§1)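 Agar diffusion assay against representative Gram-positive and Gram-negative bacteria and Mycobacterium vaccae; the read-out is the diameter of the inhibition zone around the applied compound, measured in mm.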
# [2] = system: Staphylococcus aureus; assay: Ratio of MIC methicillin-resistant Staphylococcus aureus ATCC 700699 in presence of 50% mouse serum to MIC for […]; assay type: functional
# Summary of the method: (§2)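 MIC assay run with 50% mouse or human serum added to gauge protein-binding effect. Fold shift is calculated as the MIC with serum over the MIC without serum.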
# [3] = system: Staphylococcus aureus; assay: Antibacterial activity against methicillin-resistant Staphylococcus aureus ATCC 700699; assay type: functional
# [4] = system: Staphylococcus aureus; assay: Antibacterial activity against Staphylococcus aureus SG 511 at 50 uL of 2 mM solution of compound in 1:9 DMSO/MeOH after 24 hrs by agar diffusion method; assay type: functional; summary of the method: as §1
# [5] = system: Staphylococcus aureus; assay: Antibacterial activity against methicillin-resistant Staphylococcus aureus ATCC 700699 in presence of 50% human serum; assay type: functional; summary of the method: as §2
# [6] = Cytotoxicity against human HepG2 cells; assay type: cell-based
# [7] = system: Staphylococcus aureus; assay: Ratio of MIC methicillin-resistant Staphylococcus aureus ATCC 700699 in presence of 50% human serum to MIC for […]; assay type: functional; summary of the method: as §2
# [8] = system: Pseudomonas aeruginosa; assay: Antibacterial activity against Pseudomonas aeruginosa SG 137 at 50 uL of 2 mM solution of compound in 1:9 DMSO/MeOH after 24 hrs by agar diffusion method; assay type: functional; summary of the method: as §1
# [9] = system: Mycobacterium tuberculosis; assay: Antimycobacterial activity against Mycobacterium tuberculosis H37Rv grown in glycerol-alanine-salts media; assay type: functional
# [10] = system: Mycolicibacterium vaccae; assay: Antimycobacterial activity against Mycobacterium vaccae IMET 10670 assessed as partial clear inhibition zone at 50 uL of 2 mM solution of compound in 1:9 DMSO/MeOH after 24 hrs by agar diffusion method; assay type: functional; summary of the method: as §1
# [11] = system: Pseudomonas aeruginosa; assay: Antibacterial activity against Pseudomonas aeruginosa K799/61 at 50 uL of 2 mM solution of compound in 1:9 DMSO/MeOH after 24 hrs by agar diffusion method; assay type: functional; summary of the method: as §1
# [12] = system: Staphylococcus aureus; assay: Antibacterial activity against methicillin-resistant Staphylococcus aureus 134/93 at 50 uL of 2 mM solution of compound in 1:9 DMSO/MeOH after 24 hrs by agar diffusion method; assay type: functional
# Summary of the method: (§3)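 Agar diffusion screen; read-out is the diameter of the inhibition zone, in mm.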
# [13] = system: Bacillus subtilis; assay: Antibacterial activity against Bacillus subtilis ATCC 6633 assessed as partial clear inhibition zone at 50 uL of 2 mM solution of compound in 1:9 DMSO/MeOH after 24 hrs by agar diffusion method; assay type: functional; summary of the method: as §1
# [14] = system: Staphylococcus aureus; assay: Antibacterial activity against methicillin-sensitive Staphylococcus aureus ATCC 29213; assay type: functional
# [15] = system: Bacillus subtilis; assay: Antibacterial activity against Bacillus subtilis ATCC 6633 assessed as clear inhibition zone at 50 uL of 2 mM solution of compound in 1:9 DMSO/MeOH after 24 hrs by agar diffusion method; assay type: functional; summary of the method: as §1
# [16] = system: Staphylococcus aureus; assay: Antibacterial activity against methicillin-resistant Staphylococcus aureus ATCC 700699 in presence of 50% mouse serum; assay type: functional; summary of the method: as §2
# [17] = system: Escherichia coli; assay: Antibacterial activity against Escherichia coli SG 458 at 50 uL of 2 mM solution of compound in 1:9 DMSO/MeOH after 24 hrs by agar diffusion method; assay type: functional; summary of the method: as §1
# [18] = system: Mycobacterium tuberculosis; assay: Antimycobacterial activity against Mycobacterium tuberculosis H37Rv grown in iron-deficient glycerol-alanine-salts media; assay type: functional
# [19] = system: Enterococcus faecalis; assay: Antibacterial activity against vancomycin-resistant Enterococcus faecalis 1528 at 50 uL of 2 mM solution of compound in 1:9 DMSO/MeOH after 24 hrs by agar diffusion method; assay type: functional; summary of the method: as §3
# [20] = system: Enterococcus faecalis; assay: Antibacterial activity against vancomycin-resistant Enterococcus faecalis 1528 assessed as partial clear inhibition zone at 50 uL of 2 mM solution of compound in 1:9 DMSO/MeOH after 24 hrs by agar diffusion method; assay type: functional; summary of the method: as §3
# [21] = system: Staphylococcus aureus; assay: Antibacterial activity against methicillin-resistant Staphylococcus aureus 134/93 assessed as clear inhibition zone at 50 uL of 2 mM solution of compound in 1:9 DMSO/MeOH after 24 hrs by agar diffusion method; assay type: functional; summary of the method: as §3
# [22] = system: Staphylococcus aureus; assay: Antibacterial activity against Staphylococcus aureus SG 511 assessed as partial clear inhibition zone at 50 uL of 2 mM solution of compound in 1:9 DMSO/MeOH after 24 hrs by agar diffusion method; assay type: functional; summary of the method: as §1
# [23] = system: Staphylococcus aureus; assay: Antibacterial activity against Staphylococcus aureus SG 511 assessed as clear inhibition zone at 50 uL of 2 mM solution of compound in 1:9 DMSO/MeOH after 24 hrs by agar diffusion method; assay type: functional; summary of the method: as §1
# [24] = system: Mycolicibacterium vaccae; assay: Antimycobacterial activity against Mycobacterium vaccae IMET 10670 assessed as unclear inhibition zone at 50 uL of 2 mM solution of compound in 1:9 DMSO/MeOH after 24 hrs by agar diffusion method; assay type: functional; summary of the method: as §1
# [25] = system: Enterococcus faecalis; assay: Antibacterial activity against vancomycin-resistant Enterococcus faecalis 1528 assessed as unclear inhibition zone at 50 uL of 2 mM solution of compound in 1:9 DMSO/MeOH after 24 hrs by agar diffusion method; assay type: functional; summary of the method: as §3
# [26] = system: Mycolicibacterium vaccae; assay: Antimycobacterial activity against Mycobacterium vaccae IMET 10670 at 50 uL of 2 mM solution of compound in 1:9 DMSO/MeOH after 24 hrs by agar diffusion method; assay type: functional; summary of the method: as §1
# [27] = system: Pseudomonas aeruginosa; assay: Antibacterial activity against Pseudomonas aeruginosa K799/61 assessed as clear inhibition zone at 50 uL of 2 mM solution of compound in 1:9 DMSO/MeOH after 24 hrs by agar diffusion method; assay type: functional, organism-based; summary of the method: as §1
Structure (SMILES),diameter of the inhibition zone (DIZ) [1] [mm],diameter of the inhibition zone (DIZ) [4] [mm],diameter of the inhibition zone (DIZ) [8] [mm],MIC [9] [µM],diameter of the inhibition zone (DIZ) [10] [mm],diameter of the inhibition zone (DIZ) [11] [mm],diameter of the inhibition zone (DIZ) [12] [mm],diameter of the inhibition zone (DIZ) [15] [mm],diameter of the inhibition zone (DIZ) [17] [mm],MIC [18] [µM],diameter of the inhibition zone (DIZ) [19] [mm],further results
CC(C)(C)OC(=O)N1OC2CCC1C21CCN(c2ccc(N3C[C@H](CO)OC3=O)cc2F)CC1 (stereo partly drawn),23.5,22,0,97,30,0,24,28,0,> 128,22,Ratio [2]: >2; MIC [3]: 32 µg/mL; MIC [5]: > 34 µg/mL; CC50 [6]: > 100 µM; Ratio [7]: >2; diameter of the inhibition zone (DIZ) [13]: 30 mm; MIC [14]: > 64 µg/mL; MIC [16]: > 64 µg/mL
CC(=O)NC[C@H]1CN(c2ccc(N3CCOCC3)c(F)c2)C(=O)O1 [LINEZOLID],–,–,–,–,–,–,–,–,–,0.4,–,–
CC(C)(C)OC(=O)N1OC2CCC1C21CCN(c2ccc(N)cc2F)CC1 (stereo not drawn),–,–,–,> 128,–,–,–,–,–,> 128,–,–
CC(=O)NC[C@H]1CN(c2ccc(N3CCC4(CC3)C(O)CCC4NC(=O)OC(C)(C)C)c(F)c2)C(=O)O1 (stereo partly drawn),14,–,0,> 128,13,0,14,19,0,> 128,15,diameter of the inhibition zone (DIZ) [20]: 18 mm; diameter of the inhibition zone (DIZ) [21]: 18 mm; diameter of the inhibition zone (DIZ) [22]: 16 mm
CC(C)(C)OC(=O)N1OC2CCC1C21CCN(c2ccc([N+](=O)[O-])cc2F)CC1 (stereo not drawn),–,–,–,> 128,–,–,–,–,–,> 128,–,–
CC(C)(C)OC(=O)N1OC2CCC1C21CCN(c2ccc(N3C[C@H](CN)OC3=O)cc2F)CC1 (stereo partly drawn),12,10,0,–,–,–,–,–,10,–,–,diameter of the inhibition zone (DIZ) [23]: 13 mm; diameter of the inhibition zone (DIZ) [24]: 25 mm; diameter of the inhibition zone (DIZ) [21]: 14 mm; diameter of the inhibition zone (DIZ) [25]: 14 mm; diameter of the inhibition zone (DIZ) [26]: 18 mm; diameter of the inhibition zone (DIZ) [27]: Active
CC(C)(C)OC(=O)N1OC2CCC1C21CCN(c2ccc(N3C[C@H](COS(C)(=O)=O)OC3=O)cc2F)CC1 (stereo partly drawn),–,–,–,118,–,–,–,–,–,67.4,–,–
CCCC(=O)OC[C@H]1CN(c2ccc(N3CCC4(CC3)C3CCC4N(C(=O)OC(C)(C)C)O3)c(F)c2)C(=O)O1 (stereo partly drawn),–,–,–,19.2,–,–,–,–,–,29.2,–,–
CC(C)(C)OC(=O)N1OC2CCC1C21CCN(c2ccc(NC(=O)OCc3ccccc3)cc2F)CC1 (stereo not drawn),–,–,–,> 128,–,–,–,–,–,> 128,–,–
CC(=O)NC[C@H]1CN(c2ccc(N3CCC4(CC3)C3CCC4N(C(=O)OC(C)(C)C)O3)c(F)c2)C(=O)O1 (stereo partly drawn),25,18,0,24.4,37,0,25,27,0,22,23,Ratio [2]: 2; MIC [3]: 16 µg/mL; MIC [5]: 62 µg/mL; CC50 [6]: > 100 µM; Ratio [7]: 4; diameter of the inhibition zone (DIZ) [22]: 22 mm; diameter of the inhibition zone (DIZ) [26]: 24 mm; MIC [14]: 64 µg/mL; MIC [16]: 32 µg/mL
